Sampled rows, rich in hits. Any-hit rate of the full collection: about 4.2%.
CTSL1 counter = Fasciola hepatica cathepsin L1 inhibitors, primary screen, counter-screen for PFM18AAP inhibitor project, biochemical, QFRET, fluorogenic peptide substrate; recombinant F. hepatica cathepsin L1, Z-Leu-Arg-MCA fluorescence; inhibition, % at 5.96 µM; hit rate 0.49% among 300,000;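 active means inhibition above the mean of all tested compounds plus 3 SD, set per screening campaign, cut at about 17% in these data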;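 further: 0% = plate median of test compound wells and 100% = 1 µM Z-Phe-Ala-diazomethylketone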
SENP1 inh = human SENP1 catalytic domain inhibitors, primary screen, biochemical, FRET, uHTS. recombinant SENP1 catalytic domain, CyPet-SUMO1-YPet FRET cleavage. inhibition, % at 10 µM. hit rate 0.21% among 360,000;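 active means inhibition at least 30% at 10 µM, raw YFP signal under a set limit, fluorescence ratio 0.5 to 1.5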;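 further: 0% = enzyme with DMSO and 100% = no enzyme wells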
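Controls: no-enzyme wells low, DMSO-plus-enzyme wells high control. Test system: human recombinant His6-tagged SENP1 catalytic domain enzyme. Reagent: SFCypet-SUMO1-SFYpet FRET protein substrate, 25 nM final. Doses: one dose per compound, 10 µM, 0.5% DMSO. Detection: FRET, CFP and YFP emission. Timing: 50 min reaction at room temperature.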
HDAC3 inh = HDAC3 deacetylase inhibitors, primary screen, biochemical, fluorescence, cell-free homogeneous. inhibition, % at 8.3 µM. AID 2718, 2010. hit rate 0.15% among 320,000. recombinant HDAC3, fluorogenic peptide/trypsin coupled; in the data active means inhibition above about 26%, passing the limit was not always enough; inconclusive means no clear call, values can overlap the other calls
Target sequence (O15379 whole entry, looked up): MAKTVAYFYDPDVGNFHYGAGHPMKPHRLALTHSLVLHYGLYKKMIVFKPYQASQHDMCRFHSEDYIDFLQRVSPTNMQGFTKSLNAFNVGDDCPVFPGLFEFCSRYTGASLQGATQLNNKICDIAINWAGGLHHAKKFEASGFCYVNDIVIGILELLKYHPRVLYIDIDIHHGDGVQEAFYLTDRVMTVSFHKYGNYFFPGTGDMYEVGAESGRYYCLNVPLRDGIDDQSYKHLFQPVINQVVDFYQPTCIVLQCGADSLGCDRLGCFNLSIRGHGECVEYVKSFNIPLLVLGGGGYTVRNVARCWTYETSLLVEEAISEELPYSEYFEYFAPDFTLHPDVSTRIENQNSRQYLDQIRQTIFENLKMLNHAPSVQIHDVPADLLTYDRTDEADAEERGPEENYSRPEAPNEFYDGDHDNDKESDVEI
AHR act = AHR activators, primary screen, cell-based, luminescence, luciferase reporter, human; Aryl hydrocarbon receptor (Homo sapiens), P35869; AHR-responsive luciferase reporter cells; activation, % at 5 µM; hit rate 2.5% among 320,000; AID 2796, 2010; in the data active means activation above about 47%;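 further: 0% = vehicle wells and 100% = reference agonist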
FXN GAA850 act = FXN promoter activators, primary screen, cell-based, luciferase luminescence, HEK293 lucGAA850; HEK293 lucGAA850 FXN promoter luciferase reporter, 24 h; percent of 10 µM SAHA response; hit rate 0.56% among 360,000; activation, % at 6 µM;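 active means activation above the average of all compounds screened plus 3 SD, cutoff fixed separately per campaign, cut at about 7.5% in these data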;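 further: 0% = DMSO wells and 100% = 10 µM SAHA wells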
PfM18AAP inh = PfM18AAP inhibitors, malaria aminopeptidase, primary screen, biochemical, QFRET, recombinant enzyme | H-Glu-NHMec fluorogenic cleavage | inhibition, % at 7.35 µM | hit rate 1.2% among 290,000 | AID 1822, 2009;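 active means inhibition above the campaign mean inhibition over all tested compounds plus 3 SD, cut at about 28% in these data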;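 further: 0% = plate median of test compound wells and 100% = 2 mM ZnCl2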
AHR act cf = AHR activators, confirmation, cell-based, luminescence, luciferase reporter, human. shares compounds with AHR act. human cells, AHR-responsive luciferase reporter. activation, % at 9 µM. hit rate 87% among 2,300. AID 2845, 2010; in the data active means activation above about 49%;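 further: HepG2 hepatoma cells carrying a DRE-driven firefly luciferase reporter; 0% = vehicle wells and 100% = reference agonist wells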
PXR act counter = human PXR activators, counter-screen for AHR activator project, cell-based, luciferase luminescence; shares compounds with AHR act; cell-based PXR reporter; activation, % at 11.6 µM; hit rate 88% among 2,300; in the data active means activation above about 11%;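 further: human hepatoma DPX-2 cells expressing full-length human PXR; 0% = DMSO and 100% = reference agonist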
The depositor's hits bear a star.

`CCC(=O)Nc1cc(Cl)ccc1C(=O)O` gave CTSL1 counter 1, SENP1 inh -1, HDAC3 inh -6, AHR act 0, FXN GAA850 act -1 and PfM18AAP inh -8.
For COc1ccc(NC(=O)c2cccc3c(Br)cccc23)cc1 the results were CTSL1 counter -2, SENP1 inh 1, HDAC3 inh 7, AHR act 93*, FXN GAA850 act 0, PfM18AAP inh 4 and AHR act cf 121*.
COc1ccc(-c2noc(-c3ccccc3-c3ccccc3)n2)cc1 was read as CTSL1 counter 0, SENP1 inh 3, HDAC3 inh -1, AHR act -6, FXN GAA850 act 0 and PfM18AAP inh 0.
Cc1ccc2c(c1)CCCN2C(=O)Nc1ccc2c(c1)OCO2 was read as CTSL1 counter 2, SENP1 inh -3, HDAC3 inh 5, AHR act 106*, FXN GAA850 act 2, PfM18AAP inh 7, AHR act cf 96* and PXR act counter 83*.
Screening O=C(N/N=C/c1cccc(O)c1)c1ccc(COc2ccc3c(c2)CCC3)o1 returned CTSL1 counter -2, SENP1 inh 0, HDAC3 inh 7, AHR act 118*, FXN GAA850 act 0, PfM18AAP inh 10, AHR act cf 64* and PXR act counter 19*.
Fc1ccc(-[n+]2nc(Nc3ccccc3)sc2-c2cccc(Cl)c2Cl)cc1 was read as CTSL1 counter 3, SENP1 inh 1, HDAC3 inh 5, AHR act 113*, FXN GAA850 act -2, PfM18AAP inh 4, AHR act cf 11 and PXR act counter 92*.
Screening Fc1ccc(Br)cc1/C=N/N1CCN(c2ccccc2)CC1 returned CTSL1 counter -1, SENP1 inh 1, HDAC3 inh 0, AHR act 120*, FXN GAA850 act 1, PfM18AAP inh -1, AHR act cf 117* and PXR act counter 18*.
Screening CCn1nc(C(=O)Nc2cccc3ccccc23)c(Cl)c1Cl returned CTSL1 counter -2, SENP1 inh -1, HDAC3 inh 3, AHR act 85*, FXN GAA850 act 1, PfM18AAP inh 2, AHR act cf 95* and PXR act counter 17*.
Screening CC(=O)N1CCc2cc(NC(=O)C3(C)CCN3CCc3ccccc3)ccc21 (centres undefined) returned SENP1 inh 0 and FXN GAA850 act -3.
`CC(=O)Nc1cc(-c2cccc(F)c2)cn2c(-c3ccc(S(C)(=O)=O)cc3)cnc12` gave SENP1 inh -13 and FXN GAA850 act -2.
`CCc1cc2c(SCC(=O)NC3CC3)ncnc2s1` gave SENP1 inh -1, HDAC3 inh 4, AHR act 5 and FXN GAA850 act 1.
For Cc1cc(SCC(=O)c2cccs2)nc2c(C)cccc12 the results were CTSL1 counter -1, SENP1 inh -2, HDAC3 inh 0, AHR act 83*, FXN GAA850 act 3, PfM18AAP inh 2, AHR act cf 100* and PXR act counter 65*.
Screening N#CCC(=O)Nc1nc(-c2ccc3c(c2)OCCO3)cs1 returned CTSL1 counter 3, SENP1 inh -24, HDAC3 inh 8, AHR act 14, FXN GAA850 act 1 and PfM18AAP inh 5.

High-throughput results deposited in PubChem by several laboratories.
